Experimental data: ChEMBL document CHEMBL3745654, “N-Alkylated arylsulfonamides of (aryloxy)ethyl piperidines: 5-HT(7) receptor selectivity versus multireceptor profile” (Bioorg Med Chem, 2016)

Key:
[1] = biological target: Sodium-dependent serotonin transporter (Rattus norvegicus) (UniProt P31652); experiment: Displacement of [3H]-citalopram from rat cerebral cortex SERT at 1 uM; type: tissue-based
[2] = biological target: T1, Adrenergic receptor alpha-1 (Rattus norvegicus, UniProt P15823+P23944+P43140); experiment: Displacement of [3H]-Prazosin form rat cerebral cortex alpha-1 adrenergic receptor after 60 mins by scintillation counting method; type: tissue-based
T1 sequence (P15823 whole entry): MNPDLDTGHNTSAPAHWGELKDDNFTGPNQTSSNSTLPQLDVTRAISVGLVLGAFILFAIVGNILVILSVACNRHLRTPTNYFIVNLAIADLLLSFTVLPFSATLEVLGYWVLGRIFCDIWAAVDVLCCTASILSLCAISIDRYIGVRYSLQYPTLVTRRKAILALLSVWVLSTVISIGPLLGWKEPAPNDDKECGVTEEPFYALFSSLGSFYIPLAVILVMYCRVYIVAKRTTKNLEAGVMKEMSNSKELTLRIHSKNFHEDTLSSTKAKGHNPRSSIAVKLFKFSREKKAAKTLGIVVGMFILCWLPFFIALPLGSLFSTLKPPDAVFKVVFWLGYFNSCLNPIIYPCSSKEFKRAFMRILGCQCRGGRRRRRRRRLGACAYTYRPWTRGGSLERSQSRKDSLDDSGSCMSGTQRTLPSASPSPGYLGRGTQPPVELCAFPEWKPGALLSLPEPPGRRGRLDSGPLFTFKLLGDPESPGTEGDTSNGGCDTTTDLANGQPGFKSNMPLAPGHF
T1 sequence (P23944 whole entry): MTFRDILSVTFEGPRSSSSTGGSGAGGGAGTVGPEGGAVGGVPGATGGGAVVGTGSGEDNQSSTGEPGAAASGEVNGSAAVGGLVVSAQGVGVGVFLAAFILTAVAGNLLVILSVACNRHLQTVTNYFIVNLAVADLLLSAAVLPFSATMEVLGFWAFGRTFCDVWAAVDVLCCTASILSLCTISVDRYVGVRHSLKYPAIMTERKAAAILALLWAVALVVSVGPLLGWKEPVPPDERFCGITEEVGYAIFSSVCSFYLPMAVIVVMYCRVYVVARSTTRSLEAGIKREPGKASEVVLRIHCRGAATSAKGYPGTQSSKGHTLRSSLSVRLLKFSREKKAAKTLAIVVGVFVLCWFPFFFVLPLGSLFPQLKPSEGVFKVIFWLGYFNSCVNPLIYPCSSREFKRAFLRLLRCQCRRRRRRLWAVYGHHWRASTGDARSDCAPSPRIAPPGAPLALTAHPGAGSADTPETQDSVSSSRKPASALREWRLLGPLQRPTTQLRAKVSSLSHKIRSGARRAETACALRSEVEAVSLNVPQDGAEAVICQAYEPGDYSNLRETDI
T1 sequence (P43140 whole entry): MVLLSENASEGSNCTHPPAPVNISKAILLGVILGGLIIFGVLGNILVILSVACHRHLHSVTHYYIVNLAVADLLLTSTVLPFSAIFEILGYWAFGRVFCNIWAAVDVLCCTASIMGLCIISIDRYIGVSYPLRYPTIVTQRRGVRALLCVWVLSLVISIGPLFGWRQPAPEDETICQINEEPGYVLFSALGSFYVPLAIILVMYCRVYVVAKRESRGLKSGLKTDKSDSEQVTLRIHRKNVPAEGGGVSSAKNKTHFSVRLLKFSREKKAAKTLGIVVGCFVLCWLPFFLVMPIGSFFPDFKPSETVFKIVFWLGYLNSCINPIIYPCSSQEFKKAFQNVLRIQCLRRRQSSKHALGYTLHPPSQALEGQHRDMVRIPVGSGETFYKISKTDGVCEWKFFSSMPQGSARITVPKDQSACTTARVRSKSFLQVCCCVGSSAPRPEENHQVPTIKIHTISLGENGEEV
Method in brief: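 Rat cerebral cortex membranes incubated with [3H]-prazosin (22 Ci/mmol; 0.6 nM). Compound tested at seven or eight concentrations (1 nM upward). Ki calculated by Cheng–Prusoff.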

D(2) dopamine receptor = D(2) dopamine receptor (Homo sapiens, UniProt P14416); experiment: Displacement of [3H]-Raclopride from human dopamine D2L receptor expressed in HEK293 cells incubated for 1 hr; type: cell-based
D(2) dopamine receptor, sequence (P14416 whole entry): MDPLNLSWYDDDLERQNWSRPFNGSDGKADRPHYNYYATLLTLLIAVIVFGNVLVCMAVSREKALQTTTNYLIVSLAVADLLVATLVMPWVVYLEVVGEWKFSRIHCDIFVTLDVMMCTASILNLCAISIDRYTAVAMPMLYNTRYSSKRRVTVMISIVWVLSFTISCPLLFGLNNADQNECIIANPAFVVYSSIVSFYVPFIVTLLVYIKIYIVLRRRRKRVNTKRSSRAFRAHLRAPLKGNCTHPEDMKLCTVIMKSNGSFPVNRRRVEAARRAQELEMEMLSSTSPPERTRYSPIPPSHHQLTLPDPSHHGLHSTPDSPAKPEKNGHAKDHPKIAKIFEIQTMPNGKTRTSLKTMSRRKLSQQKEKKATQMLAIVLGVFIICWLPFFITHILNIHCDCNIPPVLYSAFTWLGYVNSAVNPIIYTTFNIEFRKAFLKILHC
Method in brief: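 Membranes from HEK293 cells stably expressing human D2L receptor, with [3H]-raclopride (74.4 Ci/mmol). Buffer: Tris-HCl, EDTA, MgCl2, 120 mM NaCl, 5 mM KCl, 1.5 mM CaCl2, ascorbate. Incubation 1 h at 37 °C, then filtration. Non-specific binding defined with (+)butaclamol. Triplicates at 7–8 concentrations (10^-11 to 10^-4 M). Ki by Cheng–Prusoff.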

[3] = biological target: 5-hydroxytryptamine receptor 7 (Homo sapiens, UniProt P34969); experiment: Antagonist activity at human 5-HT7B receptor expressed in HEK293 cells assessed as inhibition of 5-carboxamidotryptamine-induced cAMP production; type: functional, cell-based
5-hydroxytryptamine receptor 7, sequence (P34969 whole entry): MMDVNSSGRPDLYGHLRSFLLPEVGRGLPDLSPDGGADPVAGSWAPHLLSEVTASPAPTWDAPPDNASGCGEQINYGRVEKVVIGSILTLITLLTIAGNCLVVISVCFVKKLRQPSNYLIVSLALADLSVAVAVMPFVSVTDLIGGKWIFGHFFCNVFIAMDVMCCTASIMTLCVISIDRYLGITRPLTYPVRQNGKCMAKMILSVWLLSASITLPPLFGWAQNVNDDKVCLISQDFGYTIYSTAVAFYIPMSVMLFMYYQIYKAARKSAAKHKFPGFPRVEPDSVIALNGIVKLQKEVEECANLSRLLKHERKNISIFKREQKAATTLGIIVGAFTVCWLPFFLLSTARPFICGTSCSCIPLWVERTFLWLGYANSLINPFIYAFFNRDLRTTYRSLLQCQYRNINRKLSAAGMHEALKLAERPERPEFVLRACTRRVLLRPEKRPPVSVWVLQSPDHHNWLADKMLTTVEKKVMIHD
Method in brief: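 HEK293 cells stably expressing human 5-HT7b receptor. Compound's ability to inhibit cAMP production induced by 10 nM 5-CT was measured in triplicate at 8 concentrations (10^-11 to 10^-4 M). Kb = IC50/(1 + A/EC50), where A is agonist concentration.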

[4] = biological target: 5-hydroxytryptamine receptor 2A (Homo sapiens, UniProt P28223); experiment: Displacement of [3H]-ketanserin from human 5-HT2A receptor expressed in HEK293 cells incubated for 1 hr; type: cell-based
5-hydroxytryptamine receptor 2A, sequence (P28223 whole entry): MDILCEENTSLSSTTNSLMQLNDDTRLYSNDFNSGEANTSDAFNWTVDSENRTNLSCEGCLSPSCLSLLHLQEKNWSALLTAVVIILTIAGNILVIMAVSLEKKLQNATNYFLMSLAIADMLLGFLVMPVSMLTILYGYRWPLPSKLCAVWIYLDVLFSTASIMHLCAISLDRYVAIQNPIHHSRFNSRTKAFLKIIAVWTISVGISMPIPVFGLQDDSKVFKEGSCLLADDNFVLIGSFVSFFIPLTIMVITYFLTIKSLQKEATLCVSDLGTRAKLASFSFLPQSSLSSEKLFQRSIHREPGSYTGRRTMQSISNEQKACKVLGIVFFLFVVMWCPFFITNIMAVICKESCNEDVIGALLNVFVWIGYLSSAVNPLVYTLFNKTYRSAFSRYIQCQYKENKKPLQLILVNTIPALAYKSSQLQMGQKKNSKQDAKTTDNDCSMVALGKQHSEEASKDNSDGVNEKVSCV
Method in brief: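 Membranes from HEK293 cells stably expressing human 5-HT2A receptor, with [3H]-ketanserin (66.9 Ci/mmol). Incubation 1 h at 37 °C, then rapid filtration and counting. Triplicates at 7–8 concentrations (10^-11 to 10^-4 M). Ki by Cheng–Prusoff; means of at least three experiments.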

[5] = Half life in mouse liver microsomes at 20 uM at pH 7.4 incubated for 15 mins by UPLC/MS analysis in presence of NADPH; type: ADME
Method in brief: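 Compound (20 µM) incubated with mouse liver microsomes (0.2 mg/ml) in 100 mM potassium phosphate, pH 7.4, 37 °C. Reaction started with NADPH-regenerating system; blank without NADPH run in parallel. Sampling at 5, 15, 30 and 60 min (some to 120 min), in duplicate. Levallorphan internal standard; UPLC/MS quantitation. t1/2 from ln % remaining vs time.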

[6] = biological target: Histamine H1 receptor (Homo sapiens) (UniProt P35367); experiment: Displacement of [3H]-pyrilamine from human recombinant histamine H1 receptor expressed in HEK293 cells at 1 uM after 60 mins by Scintillation counting method; type: cell-based
Histamine H1 receptor (Homo sapiens), sequence (P35367 whole entry): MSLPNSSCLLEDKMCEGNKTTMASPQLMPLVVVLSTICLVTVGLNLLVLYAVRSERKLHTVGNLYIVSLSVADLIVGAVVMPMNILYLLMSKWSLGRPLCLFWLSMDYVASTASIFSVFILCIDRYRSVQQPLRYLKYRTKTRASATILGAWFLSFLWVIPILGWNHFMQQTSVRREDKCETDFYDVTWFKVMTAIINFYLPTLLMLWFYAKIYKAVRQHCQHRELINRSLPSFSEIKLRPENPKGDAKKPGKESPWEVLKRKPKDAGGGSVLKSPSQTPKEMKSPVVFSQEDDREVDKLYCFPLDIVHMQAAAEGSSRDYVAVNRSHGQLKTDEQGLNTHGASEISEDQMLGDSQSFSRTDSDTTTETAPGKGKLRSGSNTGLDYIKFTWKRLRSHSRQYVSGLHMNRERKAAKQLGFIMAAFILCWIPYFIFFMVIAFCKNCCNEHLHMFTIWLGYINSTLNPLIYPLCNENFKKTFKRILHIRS

Sodium-dependent serotonin transporter (Rattus norvegicus), sequence (P31652 whole entry): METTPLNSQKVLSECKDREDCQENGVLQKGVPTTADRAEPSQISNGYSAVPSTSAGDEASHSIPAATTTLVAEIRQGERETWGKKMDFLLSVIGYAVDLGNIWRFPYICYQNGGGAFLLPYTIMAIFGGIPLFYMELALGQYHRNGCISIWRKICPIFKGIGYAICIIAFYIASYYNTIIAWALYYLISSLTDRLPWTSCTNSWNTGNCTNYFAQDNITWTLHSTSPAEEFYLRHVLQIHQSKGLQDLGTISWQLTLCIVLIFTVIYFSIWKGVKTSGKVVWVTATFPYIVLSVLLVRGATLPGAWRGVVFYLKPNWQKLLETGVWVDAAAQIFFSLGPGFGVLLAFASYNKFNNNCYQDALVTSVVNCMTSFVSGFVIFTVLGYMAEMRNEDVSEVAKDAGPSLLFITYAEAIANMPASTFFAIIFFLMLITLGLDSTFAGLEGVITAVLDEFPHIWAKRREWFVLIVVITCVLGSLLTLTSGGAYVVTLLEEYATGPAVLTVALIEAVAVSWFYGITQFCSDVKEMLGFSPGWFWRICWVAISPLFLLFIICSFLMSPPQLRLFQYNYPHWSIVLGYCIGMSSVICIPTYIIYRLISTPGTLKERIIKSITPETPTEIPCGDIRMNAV

Row | SMILES | inhibition [1] | Ki [2] | Ki (D(2) dopamine receptor) | Kb [3] | Ki [4] | half-life at 20 µM [5] | inhibition [6]
1 | Cn1cc(S(=O)(=O)N(CC2CC2)C2CCN(CCOc3ccccc3-c3ccccc3)CC2)cn1 | < 20% | > 300 nM | 16 nM | 79 nM | 30 nM | 62 min | < 64%
2 | CN(C1CCN(CCOc2ccccc2C(C)(C)C)CC1)S(=O)(=O)c1cnn(C)c1 | < 20% | > 300 nM | 280 nM | 82 nM | 557 nM | 20 min | < 64%
3 | Cn1cc(S(=O)(=O)N(CC2CC2)C2CCN(CCOc3ccccc3C(C)(C)C)CC2)cn1 | < 20% | > 300 nM | 230 nM | 64 nM | 1480 nM | 44.5 min | < 64%
4 | CN(C1CCN(CCOc2ccccc2-c2ccccc2)CC1)S(=O)(=O)c1cnn(C)c1 | < 20% | > 300 nM | 35 nM | 41 nM | 58 nM | 26.2 min | < 64%
